Assay results reported in ChEMBL document CHEMBL2177098, “Synthesis and evaluation of novel ¹⁸F labeled 2-pyridinylbenzoxazole and 2-pyridinylbenzothiazole derivatives as ligands for positron emission tomography (PET) imaging of β-amyloid plaques” (J Med Chem, 2012).

Experiments:
Intestine [1] = assay: Drug uptake in ICR mouse intestine assessed per organ at 370 kBq/100 ul, iv at 30 mins by gamma-counting analysis; type: ADME, organism-based; details: in vivo, 0.5 h
In short: (§1)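 Male ICR mice (5 weeks, about 20 g) got 18F tracer in saline (370 KBq per 100 μL) via tail vein; n = 5 per time point, killed at 2, 10, 30, 60 min. Organs removed and γ-counted against diluted injectate; expressed as % injected dose per organ.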

Intestine [2] = assay: Drug uptake in ICR mouse intestine assessed per organ at 370 kBq/100 ul, iv at 10 mins by gamma-counting analysis; type: ADME, organism-based; details: in vivo; in short: as §1
Intestine [3] = assay: Drug uptake in ICR mouse intestine assessed per organ at 370 kBq/100 ul, iv at 2 mins by gamma-counting analysis; type: ADME, organism-based; details: in vivo; in short: as §1
Stomach [4] = assay: Drug uptake in ICR mouse stomach assessed per organ at 370 kBq/100 ul, iv at 60 mins by gamma-counting analysis; type: ADME, organism-based; details: in vivo, 1 h
In short: (§2)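 Normal male ICR mice (5 weeks, about 20 g) received the ¹⁸F tracer in saline (370 KBq per 100 μL) by tail-vein injection. Groups of n = 5 were killed at 2, 10, 30 and 60 min. Organs were removed, weighed and γ-counted against diluted aliquots of the injectate, giving % dose per gram. Stomach and intestine were expressed per organ. The brain ratio is 2 min/60 min uptake. Values are mean ± SD.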

Stomach [5] = assay: Drug uptake in ICR mouse stomach assessed per organ at 370 kBq/100 ul, iv at 30 mins by gamma-counting analysis; type: ADME, organism-based; details: in vivo, 0.5 h; in short: as §1
Stomach [6] = assay: Drug uptake in ICR mouse stomach assessed per organ at 370 kBq/100 ul, iv at 10 mins by gamma-counting analysis; type: ADME, organism-based; details: in vivo; in short: as §1
Stomach [7] = assay: Drug uptake in ICR mouse stomach assessed per organ at 370 kBq/100 ul, iv at 2 mins by gamma-counting analysis; type: ADME, organism-based; details: in vivo; in short: as §1
Kidney [8] = assay: Drug uptake in ICR mouse kidney at 370 kBq/100 ul, iv at 60 mins by gamma-counting analysis; type: ADME, organism-based; details: in vivo, 1 h
In short: (§3)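 Male ICR mice (5 weeks, about 20 g) got 18F tracer in saline (370 KBq per 100 μL) via tail vein; n = 5 per time point, killed at 2, 10, 30, 60 min. Organs weighed and γ-counted; percent dose per gram wet tissue from comparison with diluted injectate aliquots.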

Kidney [9] = assay: Drug uptake in ICR mouse kidney at 370 kBq/100 ul, iv at 30 mins by gamma-counting analysis; type: ADME, organism-based; details: in vivo, 0.5 h; in short: as §3
Kidney [10] = assay: Drug uptake in ICR mouse kidney at 370 kBq/100 ul, iv at 10 mins by gamma-counting analysis; type: ADME, organism-based; details: in vivo; in short: as §3
Lung [11] = assay: Drug uptake in ICR mouse lung at 370 kBq/100 ul, iv at 60 mins by gamma-counting analysis; type: ADME, organism-based; details: in vivo, 1 h; in short: as §3
Kidney [12] = assay: Drug uptake in ICR mouse kidney at 370 kBq/100 ul, iv at 2 mins by gamma-counting analysis; type: ADME, organism-based; details: in vivo; in short: as §3
Lung [13] = assay: Drug uptake in ICR mouse lung at 370 kBq/100 ul, iv at 30 mins by gamma-counting analysis; type: ADME, organism-based; details: in vivo, 0.5 h; in short: as §3
Lung [14] = assay: Drug uptake in ICR mouse lung at 370 kBq/100 ul, iv at 10 mins by gamma-counting analysis; type: ADME, organism-based; details: in vivo; in short: as §3
Lung [15] = assay: Drug uptake in ICR mouse lung at 370 kBq/100 ul, iv at 2 mins by gamma-counting analysis; type: ADME, organism-based; details: in vivo; in short: as §3
Spleen [16] = assay: Drug uptake in ICR mouse spleen at 370 kBq/100 ul, iv at 60 mins by gamma-counting analysis; type: ADME, organism-based; details: in vivo, 1 h; in short: as §3
Spleen [17] = assay: Drug uptake in ICR mouse spleen at 370 kBq/100 ul, iv at 10 mins by gamma-counting analysis; type: ADME, organism-based; details: in vivo; in short: as §3
Spleen [18] = assay: Drug uptake in ICR mouse spleen at 370 kBq/100 ul, iv at 30 mins by gamma-counting analysis; type: ADME, organism-based; details: in vivo, 0.5 h; in short: as §3
Spleen [19] = assay: Drug uptake in ICR mouse spleen at 370 kBq/100 ul, iv at 2 mins by gamma-counting analysis; type: ADME, organism-based; details: in vivo; in short: as §3
Liver [20] = assay: Drug uptake in ICR mouse liver at 370 kBq/100 ul, iv at 60 mins by gamma-counting analysis; type: ADME, organism-based; details: in vivo, 1 h; in short: as §3
Liver [21] = assay: Drug uptake in ICR mouse liver at 370 kBq/100 ul, iv at 30 mins by gamma-counting analysis; type: ADME, organism-based; details: in vivo, 0.5 h; in short: as §3
Liver [22] = assay: Drug uptake in ICR mouse liver at 370 kBq/100 ul, iv at 2 mins by gamma-counting analysis; type: ADME, organism-based; details: in vivo; in short: as §3
Liver [23] = assay: Drug uptake in ICR mouse liver at 370 kBq/100 ul, iv at 10 mins by gamma-counting analysis; type: ADME, organism-based; details: in vivo; in short: as §3
Heart [24] = assay: Drug uptake in ICR mouse heart at 370 kBq/100 ul, iv at 60 mins by gamma-counting analysis; type: ADME, organism-based; details: in vivo, 1 h; in short: as §3
Heart [25] = assay: Drug uptake in ICR mouse heart at 370 kBq/100 ul, iv at 30 mins by gamma-counting analysis; type: ADME, organism-based; details: in vivo, 0.5 h; in short: as §3
Heart [26] = assay: Drug uptake in ICR mouse heart at 370 kBq/100 ul, iv at 10 mins by gamma-counting analysis; type: ADME, organism-based; details: in vivo; in short: as §3
Brain [27] = assay: Drug uptake in ICR mouse brain at 370 kBq/100 ul, iv at 60 mins by gamma-counting analysis; type: ADME, organism-based; details: in vivo, 1 h; in short: as §3
Heart [28] = assay: Drug uptake in ICR mouse heart at 370 kBq/100 ul, iv at 2 mins by gamma-counting analysis; type: ADME, organism-based; details: in vivo; in short: as §3
Brain [29] = assay: Drug uptake in ICR mouse brain at 370 kBq/100 ul, iv at 30 mins by gamma-counting analysis; type: ADME, organism-based; details: in vivo, 0.5 h; in short: as §3
Brain [30] = assay: Drug uptake in ICR mouse brain at 370 kBq/100 ul, iv at 10 mins by gamma-counting analysis; type: ADME, organism-based; details: in vivo; in short: as §3
Brain [31] = assay: Drug uptake in ICR mouse brain at 370 kBq/100 ul, iv at 2 mins by gamma-counting analysis; type: ADME, organism-based; details: in vivo; in short: as §3
Blood [32] = assay: Drug uptake in ICR mouse blood at 370 kBq/100 ul, iv at 30 mins by gamma-counting analysis; type: ADME, organism-based; details: in vivo, 0.5 h; in short: as §3
Blood [33] = assay: Drug uptake in ICR mouse blood at 370 kBq/100 ul, iv at 60 mins by gamma-counting analysis; type: ADME, organism-based; details: in vivo, 1 h; in short: as §3
Blood [34] = assay: Drug uptake in ICR mouse blood at 370 kBq/100 ul, iv at 10 mins by gamma-counting analysis; type: ADME, organism-based; details: in vivo; in short: as §3
Blood [35] = assay: Drug uptake in ICR mouse blood at 370 kBq/100 ul, iv at 2 mins by gamma-counting analysis; type: ADME, organism-based; details: in vivo; in short: as §3
Brain [36] = assay: Drug uptake in healthy human brain at 370 KBq/100 ul after 1 hr by autoradiographic analysis; type: ADME, tissue-based; details: in vitro
[37] = Displacement of [125I]-IMPY from amyloid beta (1 to 42) fibrils after 2 hrs by gamma-counting analysis
In short: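 Competition binding with aggregated Aβ1-42 fibrils and [125I]IMPY (60000−100000 cpm/100 μL) in 0.05% BSA (1 mL total); inhibitors 10⁻⁴−10^−8.5 M in ethanol. Incubated 37 °C for 2 h, then GF/B vacuum filtration with PBS (0.02 M, pH 7.4) washes and γ counting. Three repeats; IC50 converted to Ki by Cheng−Prusoff.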

Brain [38] = assay: Drug uptake in wild type C57BL6 mouse brain at 370 KBq/100 ul after 1 hr by autoradiographic analysis; type: ADME, tissue-based; details: in vitro
In short: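 Paraffin brain sections from 12-month-old male control C57BL6 mice were deparaffinized through xylene and graded ethanol, then held in PBS (0.2 M, pH 7.4) for 30 min. They were incubated with the ¹⁸F tracer (370 KBq per 100 μL) for 1 h at room temperature. Sections were washed in 40% EtOH, rinsed with water for 1 min, dried, and exposed to a phosphor plate for 2 h. The same sections were then stained with thioflavin S.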

[39] = n-Octanol-PBS buffer partition coefficient, log D of the compound at 1.5 MBq after 3 mins at pH 7.4; type: physicochemical
In short: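 The tracer was partitioned between n-octanol and PBS by vortexing for 3 min at room temperature, then centrifuged for 5 min at 3000 rpm. Samples of the octanol (50 μL) and aqueous (500 μL) layers were counted. log D is the log of the octanol/PBS counts-per-gram ratio. The octanol layer was repartitioned until values were consistent. Measured in triplicate and repeated three times.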

Brain [40] = assay: Ratio of drug uptake in brain at 2 mins to drug uptake in brain at 60 mins in ICR mouse at 370 KBq/100 ul, iv; type: ADME, organism-based; details: in vivo; in short: as §2
Bone [41] = assay: Drug uptake in ICR mouse bone at 370 kBq/100 ul, iv at 60 mins by gamma-counting analysis; type: ADME, organism-based, Bone element; details: in vivo, 1 h; in short: as §3
Bone [42] = assay: Drug uptake in ICR mouse bone at 370 kBq/100 ul, iv at 30 mins by gamma-counting analysis; type: ADME, organism-based, Bone element; details: in vivo, 0.5 h; in short: as §3
Bone [43] = assay: Drug uptake in ICR mouse bone at 370 kBq/100 ul, iv at 2 mins by gamma-counting analysis; type: ADME, organism-based, Bone element; details: in vivo; in short: as §3
Bone [44] = assay: Drug uptake in ICR mouse bone at 370 kBq/100 ul, iv at 10 mins by gamma-counting analysis; type: ADME, organism-based, Bone element; details: in vivo; in short: as §3
Intestine [45] = assay: Drug uptake in ICR mouse intestine assessed per organ at 370 kBq/100 ul, iv at 60 mins by gamma-counting analysis; type: ADME, organism-based; details: in vivo, 1 h; in short: as §1

Drug uptake (Intestine [1]): 25.23 %ID | Drug uptake (Intestine [2]): 11.15 %ID | Drug uptake (Intestine [3]): 12.06 %ID | Drug uptake (Stomach [4]): 3.67 %ID | Drug uptake (Stomach [5]): 4.63 %ID | Drug uptake (Stomach [6]): 5.61 %ID | Drug uptake (Stomach [7]): 3.61 %ID | Drug uptake (Kidney [8]): 3.45 % ID/g | Drug uptake (Kidney [9]): 3.62 % ID/g | Drug uptake (Kidney [10]): 4.42 % ID/g | Drug uptake (Lung [11]): 2.72 % ID/g | Drug uptake (Kidney [12]): 9.57 % ID/g | Drug uptake (Lung [13]): 3.57 % ID/g | Drug uptake (Lung [14]): 3.02 % ID/g | Drug uptake (Lung [15]): 5.85 % ID/g | Drug uptake (Spleen [16]): 2.86 % ID/g | Drug uptake (Spleen [17]): 3.29 % ID/g | Drug uptake (Spleen [18]): 2.87 % ID/g | Drug uptake (Spleen [19]): 4.52 % ID/g | Drug uptake (Liver [20]): 3.06 % ID/g | Drug uptake (Liver [21]): 4.28 % ID/g | Drug uptake (Liver [22]): 10.4 % ID/g | Drug uptake (Liver [23]): 5.94 % ID/g | Drug uptake (Heart [24]): 3.7 % ID/g | Drug uptake (Heart [25]): 3.33 % ID/g | Drug uptake (Heart [26]): 3.11 % ID/g | Drug uptake (Brain [27]): 2.83 % ID/g | Drug uptake (Heart [28]): 5.59 % ID/g | Drug uptake (Brain [29]): 3.38 % ID/g | Drug uptake (Brain [30]): 4.54 % ID/g | Drug uptake (Brain [31]): 7.87 % ID/g | Drug uptake (Blood [32]): 4.45 % ID/g | Drug uptake (Blood [33]): 4.45 % ID/g | Drug uptake (Blood [34]): 3.94 % ID/g | Drug uptake (Blood [35]): 4.31 % ID/g | Drug uptake (Brain [36]): Not Active | Ki [37]: 10.1 nM | Drug uptake (Brain [38]): Not Active | logD at 0.05 h [39]: 3.59 | Ratio (Brain [40]): 2.78 | Drug uptake (Bone [41]): 6.7 % ID/g | Drug uptake (Bone [42]): 3.77 % ID/g | Drug uptake (Bone [43]): 2.04 % ID/g | Drug uptake (Bone [44]): 2.43 % ID/g | Drug uptake (Intestine [45]): 19 %ID
Compound: CNc1ccc(-c2nc3ccc(OCC[18F])cc3s2)cn1
